The values that follow come from ChEMBL document CHEMBL1165978, “Synthesis and evaluation of in vitro anticancer activity of some novel isopentenyladenosine derivatives” (Bioorg Med Chem, 2010).

The subject of assay [1] is T-24. Nature of the assay: Antimetastatic activity in human T24 cells assessed as inhibition of EGF-stimulated cellular migration at 10 uM after 16 hrs by microscopic analysis. It is filed as functional, cell-based. The gist of the method:
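Confluent T24 monolayers in 24-well plates were scratch-wounded, then given EGF (100 ng/mL) plus compound for 16 h, with DMSO (0.01% final) as control. Cells moving into the wound were photographed by microscope. Four fields per sample were counted and expressed as migration relative to control. Data are from at least 3 experiments in triplicate, mean ± SD, Student's t test.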

Assay [2] deals with T-24. Description: Antiproliferative activity against quiescent human T24 cells assessed as decrease in viable cell count at 10 uM after 72 hrs by trypan blue exclusion assay. It is filed as functional, cell-based. Put shortly: (§1)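 T24 cells were seeded at 2000/cm² in growth medium and allowed to attach for 16 h. They were then switched to complete medium (D-MEM, 10% FBS, 1 mM L-glutamine, penicillin/streptomycin) or to starvation medium (D-MEM, 0.1% FBS, 48 h, to induce quiescence). After 48 h, compound was added for 72 h, with 0.01% DMSO as control. Cells were trypsinized, stained with trypan blue and counted in a Burker chamber. Data are mean ± SD of at least 3 experiments in triplicate.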

Assay [3] relates to T-24. Description: Antiproliferative activity against proliferating human T24 cells at 10 uM after 72 hrs by MTT assay in presence of 10% fetal bovine serum. (In general: Formazan colour is commonly taken as a measure of viable cells.)
Assay [4] deals with T-24. Nature of the assay: Cytotoxicity against human T24 cells assessed as inhibition of cell colony formation at 10 uM after 24 hrs by crystal violet staining. It is filed as functional, cell-based.
For assay [5], the system named is T-24. Description: Antiproliferative activity against proliferating human T24 cells at 10 uM after 72 hrs by MTT assay. It is filed as functional, cell-based. The gist of the method: (§2)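 T24 cells were seeded at 2000/cm², and 16 h later were exposed to starvation medium (D-MEM, 0.1% FBS) or fresh complete medium (10% FBS) and treated with compound, with 0.01% DMSO as control. For the final 1 h the medium held MTT at 0.5 mg/mL. Formazan was then dissolved in DMSO for read-out. Data are mean ± SD of at least 3 experiments in triplicate, Student's t test.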

Assay [6] has as its system T-24. Nature of the assay: Antiproliferative activity against quiescent human T24 cells at 10 uM after 72 hrs by MTT assay. It is filed as functional, cell-based. Put shortly: as §2
In assay [7] the test system is T-24. Description: Antiproliferative activity against proliferating human T24 cells assessed as mild decrease in viable cell count at 10 uM after 72 hrs by trypan blue exclusion assay. It is filed as functional, cell-based. Put shortly:
as §1

The test system of assay [8] is T-24. Description: Cytotoxicity against human T24 cells assessed as mild inhibition of cell colony formation at 10 uM after 24 hrs by crystal violet staining. The format is functional, cell-based.

Calls of active or inactive are those of the source. No cut-off for these calls is given here.

As to `CC(C)=CC[n+]1cnc2c(ncn2[C@@H]2O[C@H](CO)C[C@H]2O)c1N`, in assay [1], the inhibition entry is “inactive”. In addition, the inhibition entry in assay [2] is “Active”. Moreover, in assay [3], the outcome was inactive.

For the compound `CC(C)=CCNc1ncnc2c1ncn2[C@@H]1O[C@H](CO)[C@@H](O)[C@@H]1O`, the inhibition result in assay [4] was “inactive”. The outcome in assay [5] and in assay [6] was inactive.

As to `CC(C)=CCNc1ncnc2c1ncn2[C@@H]1O[C@H](CO)[C@@H](O)[C@H]1O` (stereo in doubt; 1a), the inhibition result in assay [4] was “inactive”.

As to `CC(C)=CCNc1ncnc2c1ncn2[C@@H]1O[C@H](CO)[C@@H](O)[C@H]1O` (stereo in doubt), in assay [4], the inhibition result was “Active”. The inhibition entry in assay [1] was “inactive”. For the same compound, the result in assay [6] was Active.

Consider `CC(C)=CCNc1nc(N)nc2c1ncn2[C@@H]1O[C@H](CO)[C@@H](O)[C@H]1O`, for which, in assay [1], the inhibition result is “inactive”. The inhibition entry in assay [2], in assay [7] and in assay [8] was “Active” throughout. Besides, the result in assay [6] was Active.
